Activity calls are given as the source filed them. No cut-off for these calls is given here.
System: Mus musculus
Experiment: Antinociceptive activity in Albino Swiss mouse assessed as inhibition of acetic acid-induced writhing response at 0.05 ED50, ip administered 60 mins prior to test measured for 10 mins in presence of opioid receptor antagonist naloxone
Assay type: functional, organism-based
Settings: not given

SMILES | inhibition
O=[N+]([O-])c1cc(NC(=S)NCc2ccccc2)ccc1Cl | Active

System: Mus musculus
Experiment: Antinociceptive activity in Albino Swiss mouse assessed as inhibition of acetic acid-induced writhing response at 0.1 ED50, ip administered 60 mins prior to test measured for 10 mins
Assay type: functional, organism-based
Settings: not given
Summary of the method: (§1)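 Male Albino Swiss mice, i.p. dosing in 0.5% methylcellulose 60 min beforehand; 0.6% acetic acid injected i.p., writhing episodes counted for 10 min beginning 5 min after acid. Mean ± SEM; one-way ANOVA with Dunnett's test vs control.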

SMILES | inhibition
FC(F)(F)c1cccc(NC(=S)Nc2ccccc2Cl)c1 | Active
O=[N+]([O-])c1cc(NC(=S)NCc2ccccc2)ccc1Cl | Active

System: Mus musculus
Experiment: Neurotoxicity in Albino Swiss mouse assessed as induction of myorelaxation at 0.0125 to 0.1 ED50, ip after 60 mins by chimney test
Assay type: toxicity, organism-based
Settings: in vivo, 1 h

SMILES | Activity
Fc1ccc(NC(=S)Nc2cccc(C(F)(F)F)c2)cc1Cl | Non-toxic
FC(F)(F)c1cccc(NC(=S)Nc2ccccc2Cl)c1 | Non-toxic
O=[N+]([O-])c1cc(NC(=S)NCc2ccccc2)ccc1Cl | Non-toxic

System: Mus musculus
Experiment: Toxicity in ip dosed Albino Swiss mouse assessed as loss of righting reflex administered 60 mins before test measured up to 48 hrs
Assay type: organism-based
Settings: in vivo
Summary of the method: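 Acute toxicity in male Albino Swiss mice by Litchfield-Wilcoxon method: ED50 for loss of righting reflex after i.p. dosing, observed at 15, 30, 60, 180 min and 24, 48 h.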

SMILES | ED50 [mg/kg]
Fc1ccc(NC(=S)Nc2cccc(C(F)(F)F)c2)cc1Cl | 286.2
FC(F)(F)c1cccc(NC(=S)Nc2ccccc2Cl)c1 | 2000
O=[N+]([O-])c1cc(NC(=S)NCc2ccccc2)ccc1Cl | 909

System: Mus musculus
Experiment: Neurotoxicity in Albino Swiss mouse assessed as impairment in motor coordination at 0.0125 to 0.1 ED50, ip after 60 mins by chimney test
Assay type: toxicity, organism-based
Settings: in vivo, 1 h

SMILES | Activity
Fc1ccc(NC(=S)Nc2cccc(C(F)(F)F)c2)cc1Cl | Non-toxic
FC(F)(F)c1cccc(NC(=S)Nc2ccccc2Cl)c1 | Non-toxic
O=[N+]([O-])c1cc(NC(=S)NCc2ccccc2)ccc1Cl | Non-toxic

System: Mus musculus
Experiment: Antinociceptive activity in Albino Swiss mouse assessed as inhibition of acetic acid-induced writhing response at 0.1 ED50, ip administered 60 mins prior to test measured for 10 mins in presence of opioid receptor antagonist naloxone
Assay type: functional, organism-based
Settings: not given

inhibition | SMILES
Active | FC(F)(F)c1cccc(NC(=S)Nc2ccccc2Cl)c1

System: Mus musculus
Experiment: Anticonvulsant activity in Albino Swiss mouse assessed as protection against pentetrazol-induced tonic seizure at 0.1 ED50, ip administered 60 mins prior to test relative to untreated control
Assay type: functional
Settings: not given
Summary of the method: (§2)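 Male Albino Swiss mice (18-30 g); compound given i.p. as suspension in 0.5% methylcellulose 60 min before test; pentylenetetrazole 110 mg/kg s.c. Scored as number of mice with clonic seizures, tonic convulsions and deaths per animals tested; Fisher's exact test vs solvent control.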

SMILES | Activity [%]
O=[N+]([O-])c1cc(NC(=S)NCc2ccccc2)ccc1Cl | 43.75

System: Mus musculus
Experiment: Inhibition of (+/-)DOI-induced head twitch response in ip dosed Albino Swiss mouse administered 60 mins before (+/-)DOI injection measured for 20 mins
Assay type: functional, organism-based
Settings: not given
Summary of the method: (§3)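 Male Albino Swiss mice; compounds suspended in 0.5% methylcellulose, injected i.p. 60 min before (±)DOI 2.5 mg/kg i.p.; head twitches counted over 20 min. Mean ± SEM, percent reduction versus DOI-treated group; one-way ANOVA with Bonferroni post hoc test.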

SMILES | inhibition
Fc1ccc(NC(=S)Nc2cccc(C(F)(F)F)c2)cc1Cl | Dose-dependent effect

System: Mus musculus
Experiment: Protection against pentetrazol-induced mortality in Albino Swiss mouse at 0.05 ED50, ip administered 60 mins prior to test
Assay type: functional, organism-based
Settings: not given
Summary of the method: as §2

SMILES | Activity
O=[N+]([O-])c1cc(NC(=S)NCc2ccccc2)ccc1Cl | Active

System: Mus musculus
Experiment: Toxicity in Albino Swiss mouse assessed as inhibition of spontaneous locomotor activity at 0.1 ED50, ip administered 60 mins before test measured for 30 mins by photoresistor actometer analysis
Assay type: organism-based
Settings: in vivo, 0.5 h
Summary of the method: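 Spontaneous locomotion of single male Albino Swiss mice recorded in two-beam photoresistor actometers as beam crossings for 30 min, beginning 60 min after i.p. compound (suspension in 0.5% methylcellulose).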

SMILES | Activity
Fc1ccc(NC(=S)Nc2cccc(C(F)(F)F)c2)cc1Cl | Non-toxic
FC(F)(F)c1cccc(NC(=S)Nc2ccccc2Cl)c1 | Toxic
O=[N+]([O-])c1cc(NC(=S)NCc2ccccc2)ccc1Cl | Non-toxic

System: Mus musculus
Experiment: Inhibition of (+/-)DOI-induced head twitch response in Albino Swiss mouse at 28.6 mg/kg, ip administered 60 mins before (+/-)DOI injection measured for 20 mins relative to untreated control
Assay type: functional
Settings: not given
Summary of the method: as §3

SMILES | inhibition in vivo at 28.6 mg/kg [%]
Fc1ccc(NC(=S)Nc2cccc(C(F)(F)F)c2)cc1Cl | 51.6

System: Mus musculus
Experiment: Increase in body temperature in Albino Swiss mouse at 0.1 ED50, ip administered 60 mins before test measured 30 to 180 mins post dose
Assay type: functional, organism-based
Settings: not given
Summary of the method: (§4)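 Normothermic male Albino Swiss mice; rectal temperature by thermistor thermometer. Baseline taken as mean of readings at 60 and 30 min before dosing; i.p. dose (0.1 ED50, 0.5% methylcellulose vehicle) then readings at 30, 60, 90, 120 min (to 180 min for some). Change = final minus initial; Bonferroni post hoc test.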

SMILES | Activity
Fc1ccc(NC(=S)Nc2cccc(C(F)(F)F)c2)cc1Cl | Active

System: Mus musculus
Experiment: Inhibition of 5-HTP-induced head twitch response in Albino Swiss mouse at 0.1 ED50, ip administered 60 mins before 5-HTP injection relative to untreated control
Assay type: functional
Settings: not given
Summary of the method: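 Male Albino Swiss mice given compound i.p. (0.1 ED50, 0.5% methylcellulose) 60 min before the test; L-5-HTP 230 mg/kg i.p. injected immediately before. Head twitches counted; mean ± SEM, Dunnett's test vs control.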

SMILES | inhibition | inhibition (INH) [%]
Fc1ccc(NC(=S)Nc2cccc(C(F)(F)F)c2)cc1Cl | inactive | 
FC(F)(F)c1cccc(NC(=S)Nc2ccccc2Cl)c1 |  | 72.4
O=[N+]([O-])c1cc(NC(=S)NCc2ccccc2)ccc1Cl |  | 70.5

System: Mus musculus
Experiment: Neurotoxicity in Albino Swiss mouse assessed as impairment in motor coordination at 0.0125 to 0.1 ED50, ip after 60 mins by rotarod test
Assay type: toxicity, organism-based
Settings: in vivo, 1 h

SMILES | Activity
Fc1ccc(NC(=S)Nc2cccc(C(F)(F)F)c2)cc1Cl | Non-toxic
FC(F)(F)c1cccc(NC(=S)Nc2ccccc2Cl)c1 | Non-toxic
O=[N+]([O-])c1cc(NC(=S)NCc2ccccc2)ccc1Cl | Non-toxic

Target: 5-hydroxytryptamine receptor 2A (Rattus norvegicus, UniProt P14842)
Sequence (P14842 whole entry): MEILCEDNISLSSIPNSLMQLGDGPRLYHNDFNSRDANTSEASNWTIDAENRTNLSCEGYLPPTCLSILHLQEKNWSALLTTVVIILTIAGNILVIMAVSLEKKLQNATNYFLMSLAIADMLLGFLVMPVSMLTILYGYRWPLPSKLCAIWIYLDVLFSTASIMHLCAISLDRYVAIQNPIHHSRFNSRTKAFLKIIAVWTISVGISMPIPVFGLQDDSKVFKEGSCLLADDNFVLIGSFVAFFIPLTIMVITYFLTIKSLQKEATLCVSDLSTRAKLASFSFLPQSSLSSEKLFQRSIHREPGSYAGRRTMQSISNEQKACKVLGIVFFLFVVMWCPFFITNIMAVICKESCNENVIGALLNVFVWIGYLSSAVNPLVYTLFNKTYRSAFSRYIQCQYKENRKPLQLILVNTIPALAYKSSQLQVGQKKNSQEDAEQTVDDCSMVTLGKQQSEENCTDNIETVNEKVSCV
Experiment: Displacement of [3H]ketanserin from 5HT2A receptor in Sprague-Dawley rat brain cortex incubated for 15 mins
Settings: not given
Summary of the method: (§5)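 Rat frontal cortex homogenized in 50 mM Tris-HCl, 0.5 mM EDTA, 10 mM MgCl2, pH 7.4, washed, resuspended with 0.1% ascorbate and pargyline. Triplicates: 5-HT2A used 0.4 nM [3H]ketanserin, cinanserin for nonspecific binding; 5-HT2C used 1 nM [3H]mesulergine, mianserin nonspecific, 100 nM spiperone added. 15 min at 37 C, glass-fiber filtration.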

Ki [µM] | SMILES
4.3e-05 | Fc1ccc(NC(=S)Nc2cccc(C(F)(F)F)c2)cc1Cl
> 10 | FC(F)(F)c1cccc(NC(=S)Nc2ccccc2Cl)c1

SMILES | Ki [µM]
O=[N+]([O-])c1cc(NC(=S)NCc2ccccc2)ccc1Cl | > 10

System: Mus musculus
Experiment: Antinociceptive activity in Albino Swiss mouse assessed as inhibition of acetic acid-induced writhing response at 0.025 to 0.05 ED50, ip administered 60 mins prior to test measured for 10 mins
Assay type: functional, organism-based
Settings: not given
Summary of the method: as §1

SMILES | inhibition
O=[N+]([O-])c1cc(NC(=S)NCc2ccccc2)ccc1Cl | Active

System: Mus musculus
Experiment: Decrease in body temperature in Albino Swiss mouse at 0.1 ED50, ip administered 60 mins before test measured 60 to 120 mins post dose
Assay type: functional, organism-based
Settings: not given
Summary of the method: as §4

SMILES | Activity
O=[N+]([O-])c1cc(NC(=S)NCc2ccccc2)ccc1Cl | Active

System: Mus musculus
Experiment: Neurotoxicity in Albino Swiss mouse assessed as induction of myorelaxation at 0.0125 to 0.1 ED50, ip after 60 mins by rotarod test
Assay type: toxicity, organism-based
Settings: in vivo, 1 h

SMILES | Activity
Fc1ccc(NC(=S)Nc2cccc(C(F)(F)F)c2)cc1Cl | Non-toxic
FC(F)(F)c1cccc(NC(=S)Nc2ccccc2Cl)c1 | Non-toxic
O=[N+]([O-])c1cc(NC(=S)NCc2ccccc2)ccc1Cl | Non-toxic

Target: T1, 5-hydroxytryptamine receptor 2C (Rattus norvegicus, UniProt P08909)
T1 sequence (P08909 whole entry): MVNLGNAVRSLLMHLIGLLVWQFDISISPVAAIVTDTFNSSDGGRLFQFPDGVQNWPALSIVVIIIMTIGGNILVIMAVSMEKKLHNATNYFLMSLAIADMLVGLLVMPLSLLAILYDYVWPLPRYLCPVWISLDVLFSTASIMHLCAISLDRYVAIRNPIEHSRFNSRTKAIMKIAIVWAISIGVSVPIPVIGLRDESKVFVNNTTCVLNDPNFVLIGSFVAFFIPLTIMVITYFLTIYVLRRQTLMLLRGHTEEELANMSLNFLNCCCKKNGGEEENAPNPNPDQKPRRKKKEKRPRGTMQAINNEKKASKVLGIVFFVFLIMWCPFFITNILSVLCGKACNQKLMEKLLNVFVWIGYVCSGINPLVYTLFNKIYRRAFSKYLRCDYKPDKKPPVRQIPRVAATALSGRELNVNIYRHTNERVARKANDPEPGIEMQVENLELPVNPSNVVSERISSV
Experiment: Displacement of [3H]mesulergine from 5HT2C receptor in Sprague-Dawley rat brain cortex incubated for 15 mins
Settings: not given
Summary of the method: as §5

Ki [µM] | SMILES
> 10 | Fc1ccc(NC(=S)Nc2cccc(C(F)(F)F)c2)cc1Cl
> 10 | FC(F)(F)c1cccc(NC(=S)Nc2ccccc2Cl)c1

SMILES | Ki [µM]
O=[N+]([O-])c1cc(NC(=S)NCc2ccccc2)ccc1Cl | > 10

System: Mus musculus
Experiment: Inhibition of amphetamine-induced hyperlocomotion in Albino Swiss mouse at 0.1 ED50, ip administered 60 mins prior to test measured for 30 mins by photoresistor actometer analysis
Assay type: functional
Settings: not given
Summary of the method: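 Single male Albino Swiss mice; compound i.p. 60 min and amphetamine 5 mg/kg s.c. 30 min before test. Photoresistor actometers (circular cage, two light beams) counted beam crossings over 30 min; mean ± SEM, Dunnett's test vs control.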

SMILES | inhibition (INH) [%] | inhibition
Fc1ccc(NC(=S)Nc2cccc(C(F)(F)F)c2)cc1Cl | 47.3 | 
O=[N+]([O-])c1cc(NC(=S)NCc2ccccc2)ccc1Cl |  | inactive

System: Mus musculus
Experiment: Anticonvulsant activity in Albino Swiss mouse assessed as protection against pentetrazol-induced clonic seizure at 0.1 ED50, ip administered 60 mins prior to test relative to untreated control
Assay type: functional
Settings: not given
Summary of the method: as §2

SMILES | Activity
Fc1ccc(NC(=S)Nc2cccc(C(F)(F)F)c2)cc1Cl | inactive
O=[N+]([O-])c1cc(NC(=S)NCc2ccccc2)ccc1Cl | 43.75%
